Laboratory results: ChEMBL document CHEMBL3822447, “4-(1,2-diarylbut-1-en-1-yl)isobutyranilide derivatives as inhibitors of topoisomerase II” (2016)
Calls of active or inactive are those of the source. No cut-off for these calls is given here.

Legend:
MCF7 = assay: Cytotoxicity against human MCF7 cells assessed as cell growth inhibition after 72 hrs by trypan blue assay; format: functional; details: MCF7, 72 h
In short: (§1)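 HeLa (F-12 HAM) and MCF-7 (DMEM) kept in medium with 10% heat-inactivated FCS plus antibiotics; 4-5×10^4 cells/well seeded, compounds added after 24 h at various concentrations, then 72 h more. Viable cells counted by trypan blue; GI50 is the concentration giving 50% fewer cells than control. Mean ± SD from at least three independent experiments.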

A2780 = assay: Cytotoxicity against human A2780 cells assessed as cell growth inhibition after 72 hrs by MTS assay; format: functional; details: A2780, 72 h
In short: (§2)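 Cells grown in RPMI1640 with 10% FBS and 2 mM glutamine at 37°C, 5% CO2; plated at 15 000 cells/mL, treated with compounds 72 h after plating, and survival read by MTS after a further 72 h; dose-response curves plotted.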

HeLa [1] = assay: Cytotoxicity against human HeLa cells assessed as cell growth inhibition after 72 hrs by trypan blue assay; format: functional; in short: as §1
[2] = Cytotoxicity against human OVCAR5 cells assessed as cell growth inhibition after 72 hrs by MTS assay; format: functional; details: OVCAR-5, 72 h; in short: as §2
[3] = target: DNA topoisomerase 2-alpha (Homo sapiens) (UniProt P11388); assay: Inhibition of human recombinant topoisomerase 2 alpha-mediated relaxation of supercoiled pBR322 plasmid DNA at 50 uM after 60 mins by electrophoretic analysis
DNA topoisomerase 2-alpha (Homo sapiens), sequence (P11388 whole entry): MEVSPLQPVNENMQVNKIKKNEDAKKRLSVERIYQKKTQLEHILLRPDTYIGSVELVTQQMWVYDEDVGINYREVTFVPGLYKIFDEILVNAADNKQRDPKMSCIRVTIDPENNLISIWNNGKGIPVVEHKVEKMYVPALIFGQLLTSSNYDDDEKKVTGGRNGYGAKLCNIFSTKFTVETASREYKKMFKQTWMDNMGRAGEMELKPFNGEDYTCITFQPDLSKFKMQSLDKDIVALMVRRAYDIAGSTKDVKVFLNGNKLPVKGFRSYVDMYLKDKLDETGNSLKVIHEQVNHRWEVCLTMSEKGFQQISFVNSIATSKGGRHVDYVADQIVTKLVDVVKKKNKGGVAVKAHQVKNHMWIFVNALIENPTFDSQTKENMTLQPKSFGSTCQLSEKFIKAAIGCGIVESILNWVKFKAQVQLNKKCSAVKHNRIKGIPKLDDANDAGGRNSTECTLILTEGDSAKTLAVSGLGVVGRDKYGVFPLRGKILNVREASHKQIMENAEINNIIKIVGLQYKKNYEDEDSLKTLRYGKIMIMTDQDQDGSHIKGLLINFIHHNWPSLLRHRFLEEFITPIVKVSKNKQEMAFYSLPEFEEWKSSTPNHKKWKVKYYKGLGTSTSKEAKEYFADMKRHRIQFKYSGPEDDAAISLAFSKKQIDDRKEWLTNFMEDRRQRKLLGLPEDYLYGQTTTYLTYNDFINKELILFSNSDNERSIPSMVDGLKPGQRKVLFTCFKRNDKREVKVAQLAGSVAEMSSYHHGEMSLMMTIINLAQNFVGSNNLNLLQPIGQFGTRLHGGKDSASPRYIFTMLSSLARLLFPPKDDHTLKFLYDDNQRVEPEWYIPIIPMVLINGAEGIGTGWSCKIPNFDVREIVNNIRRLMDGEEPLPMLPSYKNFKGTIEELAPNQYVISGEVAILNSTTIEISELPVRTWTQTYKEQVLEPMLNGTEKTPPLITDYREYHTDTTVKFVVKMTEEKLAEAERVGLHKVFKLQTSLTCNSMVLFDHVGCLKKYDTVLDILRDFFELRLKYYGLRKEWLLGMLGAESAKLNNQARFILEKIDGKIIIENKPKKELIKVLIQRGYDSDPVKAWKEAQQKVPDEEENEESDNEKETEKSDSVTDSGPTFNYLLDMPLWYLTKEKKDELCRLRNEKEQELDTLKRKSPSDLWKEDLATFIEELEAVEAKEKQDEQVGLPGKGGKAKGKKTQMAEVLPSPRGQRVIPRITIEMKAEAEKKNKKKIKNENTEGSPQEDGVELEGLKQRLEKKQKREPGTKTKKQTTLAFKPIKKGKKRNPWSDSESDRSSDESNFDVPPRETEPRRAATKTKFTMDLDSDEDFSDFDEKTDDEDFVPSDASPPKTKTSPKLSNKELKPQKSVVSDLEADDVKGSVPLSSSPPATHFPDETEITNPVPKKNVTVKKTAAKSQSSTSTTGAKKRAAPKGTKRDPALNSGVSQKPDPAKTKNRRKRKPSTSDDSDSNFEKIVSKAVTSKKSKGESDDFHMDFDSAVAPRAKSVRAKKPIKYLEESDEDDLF
In short: (§3)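 Relaxation assay: 0.25 µg supercoiled pBR322 incubated with 1U human recombinant topoisomerase IIα and compound for 60 min at 37°C; m-AMSA reference at 10 µM. Stopped with SDS stop buffer plus 50 µg/mL proteinase K for 30 min at 37°C, run on 1% agarose, then stained with 1 µg/mL ethidium bromide in TAE.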

HeLa [4] = assay: Induction of apoptosis in human HeLa cells assessed as dead cells at 50 uM after 28 hrs by annexin V/FITC/propidium iodide staining-based flow cytometry (reference value: 1%); format: functional
In short: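 HeLa cells (2.0 x 10^5 per plate) seeded, grown 24 h in F-12 [HAM] with 10% heat-inactivated fetal calf serum, then exposed to test agent in complete medium for 28 h at 37 °C, 5% CO2. Cells were resuspended at 10^6 cells/mL in binding buffer and stained with annexin V-FITC plus propidium iodide for 15 min in the dark at room temperature. Read by flow cytometry.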

[5] = target: DNA topoisomerase 2-alpha (Homo sapiens) (UniProt P11388); assay: Inhibition of human recombinant topoisomerase 2 alpha-mediated relaxation of supercoiled pBR322 plasmid DNA at 50 to 100 uM after 60 mins by electrophoretic analysis; in short: as §3
HeLa [6] = assay: Induction of mitochondrial membrane depolarization in human HeLa cells at 25 uM after 28 hrs by JC-1 staining-based flow cytometric analysis (reference value: 4%); format: functional
In short: (§4)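 HeLa cells (2.0 x 10^5) seeded, compound added after 24 h, then incubated 28 h. Cells loaded with JC-1 working solution for 30 min at 37°C, washed twice and read in assay buffer by flow cytometry. Loss of red aggregate fluorescence scored as depolarized (JC-1 monomer) cells.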

HeLa [7] = assay: Induction of apoptosis in human HeLa cells assessed as early apoptotic cells at 50 uM after 28 hrs by annexin V/FITC/propidium iodide staining-based flow cytometry (reference value: 2.6%); format: functional
HeLa [8] = assay: Induction of apoptosis in human HeLa cells assessed as viable cells at 50 uM after 28 hrs by annexin V/FITC/propidium iodide staining-based flow cytometry (reference value: 95.3%); format: functional; details: read-out: Activity
HeLa [9] = assay: Induction of mitochondrial membrane depolarization in human HeLa cells after 28 hrs by JC-1 staining-based flow cytometric analysis; format: functional, cell-based; in short: as §4
HeLa [10] = assay: Induction of apoptosis in human HeLa cells assessed as late apoptotic cells at 50 uM after 28 hrs by annexin V/FITC/propidium iodide staining-based flow cytometry (reference value: 1.2%); format: functional
HeLa [11] = assay: Induction of mitochondrial membrane depolarization in human HeLa cells at 10 uM after 28 hrs by JC-1 staining-based flow cytometric analysis (reference value: 4%); format: functional; in short: as §4
[12] = target: DNA topoisomerase 2-alpha (Homo sapiens) (UniProt P11388); assay: Poisoning activity at human recombinant topoisomerase 2 alpha using supercoiled pBR322 plasmid DNA as substrate assessed as stabilization of covalent DNA-enzyme complex at 50 uM after 60 mins by electrophoretic analysis
In short: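 Cleavage assay: 0.25 µg supercoiled pBR322 with 10 U human recombinant topoisomerase IIα and compound, 60 min at 37°C. Stopped with SDS buffer and 50 µg/mL proteinase K for 30 min at 37°C, then resolved on 1% agarose containing 0.5 µg/mL ethidium bromide in TBE, with UV imaging.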

[13] = target: DNA topoisomerase 2-alpha (Homo sapiens) (UniProt P11388); assay: Inhibition of human recombinant topoisomerase 2 alpha-mediated relaxation of supercoiled pBR322 plasmid DNA at 10 to 50 uM after 60 mins by electrophoretic analysis; in short: as §3
[14] = target: T1, DNA topoisomerase 1 (Homo sapiens) (UniProt P11387); assay: Inhibition of human recombinant topoisomerase 1-mediated relaxation of supercoiled pBR322 plasmid DNA at 100 uM after 60 mins by electrophoretic analysis
T1 sequence (whole entry): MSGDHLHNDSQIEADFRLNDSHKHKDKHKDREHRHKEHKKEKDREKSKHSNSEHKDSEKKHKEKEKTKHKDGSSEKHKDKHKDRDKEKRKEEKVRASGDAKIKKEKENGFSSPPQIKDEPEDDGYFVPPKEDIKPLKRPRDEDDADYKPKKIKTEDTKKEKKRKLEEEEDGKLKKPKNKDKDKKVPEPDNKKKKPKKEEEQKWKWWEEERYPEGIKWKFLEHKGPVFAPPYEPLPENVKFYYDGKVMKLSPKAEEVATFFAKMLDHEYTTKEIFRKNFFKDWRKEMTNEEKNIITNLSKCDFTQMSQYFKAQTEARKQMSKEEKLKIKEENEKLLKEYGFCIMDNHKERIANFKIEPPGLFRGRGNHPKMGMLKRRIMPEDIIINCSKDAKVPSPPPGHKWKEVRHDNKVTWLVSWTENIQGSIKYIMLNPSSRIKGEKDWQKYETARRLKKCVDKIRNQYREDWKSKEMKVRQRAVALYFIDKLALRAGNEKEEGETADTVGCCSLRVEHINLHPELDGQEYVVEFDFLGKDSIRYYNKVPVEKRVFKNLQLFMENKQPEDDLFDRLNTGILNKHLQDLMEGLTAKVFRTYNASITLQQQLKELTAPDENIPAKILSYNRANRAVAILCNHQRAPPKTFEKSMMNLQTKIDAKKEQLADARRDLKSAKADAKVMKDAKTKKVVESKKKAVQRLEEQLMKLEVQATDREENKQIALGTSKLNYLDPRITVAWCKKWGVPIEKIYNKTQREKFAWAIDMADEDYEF
In short: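 Relaxation assay: 0.25 µg supercoiled pBR322 incubated with 2U human recombinant topoisomerase I and compound for 60 min at 37°C. Stopped with SDS stop buffer plus 50 µg/mL proteinase K for 30 min at 37°C, run on 1% agarose at room temperature, then stained with 1 µg/mL ethidium bromide in TAE.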

HeLa [15] = assay: Induction of mitochondrial membrane depolarization in human HeLa cells at 15 uM after 28 hrs by JC-1 staining-based flow cytometric analysis (reference value: 4%); format: functional; in short: as §4

Structure (SMILES) | GI50 (MCF7) [µM] | GI50 (A2780) [µM] | GI50 (HeLa [1]) [µM] | GI50 [2] [µM] | further results
CC/C(=C(/c1ccccc1)c1ccc(NC(=O)C(C)C)cc1)c1ccc(Cl)cc1Cl | 17.5 | > 50 | 8.2 | > 50 | –
CC/C(=C(\c1ccc(NC(=O)C(C)C)cc1)c1ccc(OC)cc1)c1ccc(OCc2ccccc2)cc1 | > 30 | > 50 | > 30 | > 50 | –
CC/C(=C(/c1ccc(NC(=O)C(C)C)cc1)c1ccc(OC)cc1)c1ccc(OCc2ccccc2)cc1 | 29 | > 50 | 4.2 | > 50 | –
CC/C(=C(/c1ccc(O)cc1)c1ccc(NC(=O)C(C)C)cc1)c1ccccc1 | 16.4 | 32.6 | 9.9 | > 50 | –
CC/C(=C(/c1ccc(NC(=O)C(C)C)cc1)c1ccc(OC)cc1)c1ccc(O)cc1 | 13.6 | 13.6 | 5.8 | 29.3 | inhibition [3]: Active
CC/C(=C(\c1ccccc1)c1ccc(N)cc1)c1ccccc1 | > 30 | > 50 | > 30 | > 50 | –
CC/C(=C(/c1ccc(NC(=O)C(C)C)cc1)c1ccc(OC)cc1)c1ccccc1 | > 30 | > 50 | > 30 | > 50 | –
CC/C(=C(\c1ccccc1)c1ccc(NC(=O)C(C)C)cc1)c1ccc(O)cc1 | 8.1 | 3.7 | 3.8 | 8.7 | –
CC/C(=C(\c1ccc(NC(=O)C(C)C)cc1)c1ccc(OC)cc1)c1ccccc1 | 27.9 | 17.4 | 10.1 | > 50 | –
CC/C(=C(\c1ccc(NC(=O)C(C)C)cc1)c1ccc(OC)cc1)c1ccc(O)cc1 | 9 | 5.7 | 3.7 | 23.6 | –
CC/C(=C(\c1ccc(O)cc1)c1ccc(NC(=O)C(C)C)cc1)c1ccc(Cl)cc1Cl | 12.5 | 15.7 | 8.7 | 28.8 | –
CC/C(=C(\c1ccc(O)cc1)c1ccc(NC(=O)C(C)C)cc1)c1ccccc1 | 14.7 | 34 | 9.9 | 42 | –
CC/C(=C(\c1ccccc1)c1ccc(OCCN(C)C)cc1)c1ccccc1 [TAMOXIFEN] | 6.5 | 30.3 | 12 | 32 | Activity (HeLa [4]): 2.7%; inhibition [5]: inactive; Activity (HeLa [6]): 26.2%; Activity (HeLa [7]): 29.9%; viability at 50 µM (HeLa [8]): 39.4%; Activity (HeLa [9]): Dose-dependent effect; Activity (HeLa [10]): 28%; Activity (HeLa [11]): 3.9%
CC/C(=C(\c1ccccc1)c1ccc(NC(=O)C(C)C)cc1)c1ccccc1 | > 30 | > 50 | > 30 | > 50 | –
CC/C(=C(\c1ccccc1)c1ccc(NC(=O)C(C)C)cc1)c1ccc(Cl)cc1Cl | 8.3 | 8.4 | 3.3 | > 50 | Activity [12]: Active
CC/C(=C(\c1ccccc1)c1ccc(NC(=O)C(C)C)cc1)c1ccc(OCc2ccccc2)cc1 | > 30 | 8.8 | 10.2 | > 50 | –
CC/C(=C(/c1ccccc1)c1ccc(NC(=O)C(C)C)cc1)c1ccccc1 | > 30 | 31.6 | 28.1 | > 50 | –
CC/C(=C(\c1ccc(NC(=O)C(C)C)cc1)c1ccc(OC)cc1)c1ccc(Cl)cc1Cl | 13.2 | 8.2 | 5.5 | > 50 | –
CC/C(=C(/c1ccccc1)c1ccc(NC(=O)C(C)C)cc1)c1ccc(O)cc1 | 8.5 | 4.6 | 5.1 | 12.1 | inhibition [3]: Active
CC/C(=C(/c1ccccc1)c1ccc(NC(=O)C(C)C)cc1)c1ccc(OCc2ccccc2)cc1 | > 30 | > 50 | > 30 | > 50 | –
CC/C(=C(/c1ccc(NC(=O)C(C)C)cc1)c1ccc(OC)cc1)c1ccc(Cl)cc1Cl | 6.6 | 3.8 | 2.2 | > 50 | Activity (HeLa [4]): 2.1%; inhibition [13]: Active; Activity (HeLa [6]): 80.3%; Activity (HeLa [7]): 44.4%; viability at 50 µM (HeLa [8]): 31.7%; Activity [12]: Active; inhibition [14]: inactive; Activity (HeLa [9]): Dose-dependent effect; Activity (HeLa [10]): 21.8%; Activity (HeLa [15]): 75.7%; Activity (HeLa [11]): 51.8%
CC/C(=C(/c1ccc(O)cc1)c1ccc(NC(=O)C(C)C)cc1)c1ccc(Cl)cc1Cl | 26.6 | 28.1 | 20.3 | 32.3 | –
